Compound activity from PubChem.
This is a sample that favours compounds with a hit; in the whole collection about 2.2% have one here.
STAT3 inh-1 = IL-6 driven STAT3 reporter inhibitors, primary screen, U3A cells, luciferase, luminescence, MLSCN library. IL-6 STAT3-luciferase reporter; host cell line lacks STAT1. inhibition, % at 5.5 µM. 190,000 tested, 0.89% active;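 active = inhibition above the mean inhibition across all screened compounds plus 3 SD, cut at about 44% in these data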;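 note: 0% = DMSO only wells and 100% = 100 µM nifuroxazide control wells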
PPC-1+TRAIL kill = compounds killing PPC-1 cancer cells with TRAIL present, primary screen, TRAIL potentiator project, ATPLite luminescence, uHTS; PPC-1 cells + TRAIL, ATPLite viability luminescence; cell killing (% activity), % at 4 µM or 5 µM; 220,000 tested, 0.41% active; AID 1443, 2008;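 active = cell killing above 50% in the first pass at 4 µM, then a duplicate retest at 5 µM averaging 50% or more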;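 note: plate controls were cells with TRAIL plus DMSO for no effect and medium-only wells lacking cells for full effect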
FLuc stim CS = FLuc activators, initial screening, artefact control for FLuc-dependent activation tests, biochemical, ATPlite luminescence. ATPlite luciferase biochemical, 10 min; 0 = ATP-free wells, 1 = DMSO control. activation factor at 10 µM. Luciferin 4-monooxygenase (Photinus pyralis), P08659. 200,000 tested, under 10 active. AID 1027, 2008;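 active = luciferase activation factor, scaled between plate controls, of at least 2 with compound at 10 µM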
Target sequence (P08659 whole entry, looked up): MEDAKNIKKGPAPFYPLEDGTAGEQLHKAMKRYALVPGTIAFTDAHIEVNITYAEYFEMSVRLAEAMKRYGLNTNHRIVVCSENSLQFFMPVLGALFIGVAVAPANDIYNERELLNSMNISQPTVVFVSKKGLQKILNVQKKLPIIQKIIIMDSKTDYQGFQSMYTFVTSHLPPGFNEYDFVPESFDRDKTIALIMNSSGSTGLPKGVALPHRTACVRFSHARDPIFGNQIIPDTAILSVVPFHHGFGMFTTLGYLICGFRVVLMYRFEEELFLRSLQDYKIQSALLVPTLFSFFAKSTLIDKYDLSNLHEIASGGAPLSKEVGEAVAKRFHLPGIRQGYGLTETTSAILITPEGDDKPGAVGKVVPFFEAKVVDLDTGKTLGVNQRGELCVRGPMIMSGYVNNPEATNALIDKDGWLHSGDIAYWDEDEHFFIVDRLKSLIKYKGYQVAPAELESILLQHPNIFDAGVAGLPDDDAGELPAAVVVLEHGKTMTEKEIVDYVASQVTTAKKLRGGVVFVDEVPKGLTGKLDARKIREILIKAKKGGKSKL
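System: cell-free luciferase reagent; medium: PBS as buffer for the ATP substrate; doses: test compounds dosed from 2 mM stocks in 100% DMSO; incubation: 10 min, room temperature; measured by: luminescence from luciferase reaction; read-out: luciferase activation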
HSP90 inh = HSP90 inhibitors, primary screen, cell lysate, luminescence; Heat shock protein HSP 90 (rabbit reticulocyte lysate; luciferase refolding); Rabbit reticulocyte lysate, luciferase refolding luminescence, 3 h; inhibition, % at 5.6 µM; 290,000 tested, 0.91% active;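 active = inhibition above the screen-wide mean plus 3 SD, computed separately per campaign, cut at about 16% in these data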;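 note: 0% = DMSO wells and 100% = 60 µM geldanamycin wells; inhibitors lower the luminescence because luciferase stays unfolded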
FLuc inhib CS = firefly luciferase enzyme inhibitors, primary screen, artefact control for luciferase-based inhibitor screens, biochemical, luminescence, ATPLite. 200,000 tested, 1.5% active. Luciferin 4-monooxygenase (Photinus pyralis), P08659. 10 min. inhibition, % at 10 µM. AID 1006, 2008;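 active = inhibition above about 50% when tested at 10 µM, limit read from the data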
C8 TRAIL sens = viability loss with TRAIL in NB7+C8 cells, primary screen, TRAIL sensitizer project, cell-based, ATPlite luminescence. inhibition (viability loss, TRAIL sensitization), % at 10 µM. 360,000 tested, 1% active;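 active = compounds causing at least 50% loss of cell viability in the single-dose screen, relative to plate controls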
STAT3 inh-2 = STAT3 reporter inhibitors, retest of hits, confirmation, U3A cells, luciferase, luminescence; shares compounds with STAT3 inh-1; IL-6 STAT3 luciferase reporter; cell line lacks STAT1; inhibition, % at 5.7 µM; 1,200 tested, 45% active; AID 1265, 2008;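 active = inhibition above the hit cutoff computed for the primary STAT3 screen, cut at about 44% in these data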;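 note: 0% = IL-6 plus DMSO and 100% = IL-6 plus nifuroxazide control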
NFkB inh STAT3ct = NF-kB reporter inhibitors in human cells, confirmation, counter-screen for STAT3 inhibitor project, cell-based, HEK293T, luciferase, TNF-alpha stimulus | shares compounds with STAT3 inh-1 | TNF-alpha induced | inhibition, % at 5.7 µM | 1,200 tested, 36% active;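 active = inhibition above the mean of solvent-only control wells plus 3 SD, cutoff set per campaign, cut at about 13% in these data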;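 note: 0% = TNF-alpha with DMSO and 100% = TNF-alpha with MG high control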
STAT1 inh STAT3c = STAT1 reporter inhibitors, IFN-gamma induced, confirmation, counter-screen for STAT3 inhibitor project, cell-based, NIH 3T3, luciferase luminescence | shares compounds with STAT3 inh-1 | NIH 3T3 STAT1-luciferase reporter | inhibition, % at 5.7 µM | 1,200 tested, 27% active | AID 1317, 2008;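 active = inhibition above the mean plus 3 SD of solvent-only control wells, limit set per screening run, cut at about 16% in these data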;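 note: 0% = DMSO with IFN-gamma and 100% = nifuroxazide control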
An asterisk follows results filed as active; / = no result shown.

SMILES	STAT3 inh-1	PPC-1+TRAIL kill	FLuc stim CS	HSP90 inh	FLuc inhib CS	C8 TRAIL sens	STAT3 inh-2	NFkB inh STAT3ct	STAT1 inh STAT3c
CN1CCN(c2ncnc3c2cnn3-c2ccc(Cl)cc2)CC1	53*	6	0.8	42*	22	23	5	-17	-97
COc1cc2c(cc1OC)C(c1ccc(-c3ccc(Cl)cc3Cl)o1)=NCC2	63*	15	1	3	-1	25	53*	16*	-3
COC(=O)c1ccc(NC(=O)c2ccc(N(C)S(C)(=O)=O)cc2)cc1	52*	11	1	-2	2	-2	39	2	-8
CC(C)Oc1ccc(C(=O)Nc2nnc(SCC(=O)N3CCOCC3)s2)cc1	70*	94*	0	16*	97*	98*	74*	57*	50*
Cc1ccc(C)c(NC(=S)N2CCC(NC(=O)c3ccc(F)cc3)CC2)c1	/	/	/	-2	/	13	/	/	/
COc1ccc(-n2c(C)cc(-c3cn4cccc(C)c4n3)c2C)cc1	7	6	1.1	-1	-6	-5	/	/	/
Cc1cc(N2CCN(c3nc4ccccc4s3)CC2)n2ncnc2n1	83*	-2	1.1	-1	-6	23	73*	25*	30*
Cc1nn(C)c(Cl)c1NC(=O)OCc1ccc(Cl)cc1Cl	51*	7	1.1	0	-6	25	36	8	5
COc1ccc(C(=O)Nc2nc3c(s2)CCCC3)cc1S(=O)(=O)N1CCCc2ccccc21	-10	-9	1	3	4	34	/	/	/
CCC(C(=O)Nc1c(C)cccc1C)n1c(-c2ccc(-c3ccccc3)cc2)nc2ccccc21 (stereo unspecified)	/	/	/	/	/	-5	/	/	/
O=C(Nc1cccc(CNCCc2c[nH]c3ccccc23)c1)c1ccccc1Cl	/	/	/	15	/	1	/	/	/
Cc1c(C(=O)Nc2ccc3c(c2)OCCO3)sc2nc(-c3ccccc3)cn12	51*	24	1.1	3	-6	15	42	2	10
Cc1nc(NCc2ccccn2)c2ccccc2n1	49*	19	1	-3	1	-7	32	1	12
O=[N+]([O-])c1ccc2nc(-c3ccc(OC(F)F)cc3)cn2c1	66*	-22	0.8	17*	24	27	36	-30	-87
CC(=O)O[C@@H]1C[C@H](c2ccccc2)OC(=O)CCCCC1=O	/	/	/	/	/	8	/	/	/
COc1cc(OC)cc(C(=O)Nc2ccc(-c3nc4ccccc4o3)cc2)c1	46*	11	1.1	3	-7	-2	45*	3	12
O=C(Nc1cccc(S(=O)(=O)Nc2ccc(Cl)cc2)c1)c1ccc(Cl)nc1	79*	1	1.1	-2	-8	40	81*	27*	23*
CCOC(=O)N1CCN(C(=O)c2ccc3nc(N4CCC(C)CC4)sc3c2)CC1	10	20	1.1	14	-6	-4	/	/	/
CCN(CC)S(=O)(=O)c1ccc(C)c(NC(=S)N2CCN(Cc3ccc4c(c3)OCO4)CC2)c1	17	8	1	1	-2	23	/	/	/
O=C(NCc1nc2ccccc2[nH]1)C1=C[C@H](c2coc3ccccc3c2=O)C[C@H](OCCCCO)O1	/	/	/	/	/	-8	/	/	/
CC(=O)N1CCc2cc(S(=O)(=O)Nc3cccc(C(F)(F)F)c3)ccc21	44*	-20	1	1	-1	13	39	2	19*
